Data from ChEMBL document CHEMBL1143619, “Synthesis and biological evaluation of aminopolyamines” (J Med Chem, 2005).

Experiments:
L1210 [1] = test: Effect on spermine (SPM) levels after 48 h treatment at 150 uM in L1210 cells; format: functional, Mus musculus
[2] = Effect on S-Adenosyl-methionine decarboxylase (AdoMetDC) activity in L1210 cells at 1 uM for 6 hr
L1210 [3] = test: Cellular concentration expressed in L1210 cells; format: functional, Mus musculus
L1210 [4] = test: Effect on spermidine (SPD) levels after 48 hr treatment at 150 uM in L1210 cells; format: functional, Mus musculus
L1210 [5] = test: Effect on Putrescine (PUT) levels after 48 hr treatment at 150 uM in L1210 cells; format: functional, Mus musculus
[6] = biological target: T1, Ornithine decarboxylase (Mus musculus) (UniProt P00860); test: Effect on Ornithine Decarboxylase (ODC) activity in L1210 cells at 1 uM for 4 hr; format: functional, cell-based
T1 sequence (whole entry): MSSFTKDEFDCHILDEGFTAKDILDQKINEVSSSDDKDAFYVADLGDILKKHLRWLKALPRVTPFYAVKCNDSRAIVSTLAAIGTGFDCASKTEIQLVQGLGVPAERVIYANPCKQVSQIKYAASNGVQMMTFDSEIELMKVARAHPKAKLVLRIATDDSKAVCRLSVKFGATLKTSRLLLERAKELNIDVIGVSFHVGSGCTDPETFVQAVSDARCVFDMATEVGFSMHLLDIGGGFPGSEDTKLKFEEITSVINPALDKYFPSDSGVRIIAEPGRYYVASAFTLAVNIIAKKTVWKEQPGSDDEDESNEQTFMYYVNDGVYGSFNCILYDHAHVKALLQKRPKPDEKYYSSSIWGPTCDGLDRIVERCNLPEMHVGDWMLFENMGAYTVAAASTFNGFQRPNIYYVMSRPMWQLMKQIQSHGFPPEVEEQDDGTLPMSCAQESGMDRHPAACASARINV

L1210 [7] = test: Effect on Putrescine (PUT) levels after 48 h treatment at 50 uM in L1210 cells; format: functional, Mus musculus
[8] = biological target: Spermidine/spermine N(1)-acetyltransferase (SAT) (Mus musculus) (UniProt Q6P8J2+P48026); test: Effect on Spermidine/spermine N1-acetyl transferase (SSAT) activity in L1210 cells at 10 uM for 48h; format: functional, cell-based
L1210 [9] = test: Effect on spermine (SPM) levels after 48 hr treatment at 50 uM in L1210 cells; format: functional, Mus musculus
L1210 [10] = test: Effect on spermidine (SPD) levels after 48 hr treatment at 50 uM in L1210 cells; format: functional, Mus musculus
L1210 [11] = test: Inhibitory activity against L1210 cell growth for 96h; format: functional, cell-based; settings: Mus musculus, L1210, 96 h
Procedure, shortened: (§1)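 Murine leukemia L1210 cells grown with nine extracellular drug concentrations (0, 0.03, 0.1, 0.3, 1.0, 3, 10, 30, 100 µM); IC50 estimated from growth curves at 48 or 96 h; mean of at least two experiments.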

L1210 [12] = test: Inhibitory activity against L1210 cell growth for 48 hr; format: functional, cell-based; settings: Mus musculus, L1210, 48 h; procedure, shortened: as §1
L1210 [13] = test: Ability to inhibit [3H]SPD transport by L1210 cells; format: functional, cell-based, Mus musculus
Procedure, shortened: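 Ki from analogue inhibition of [3H]spermidine transport into murine leukemia L1210 cells, analysed as substrate-competitive inhibition; mean of at least two or three experiments.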

L1210 [14] = test: Effect on Putrescine (PUT) levels after 48 hr treatment at 500 uM in L1210 cells; format: functional, Mus musculus
L1210 [15] = test: Effect on spermidine (SPD) levels after 48 hr treatment at 500 uM in L1210 cells; format: functional, Mus musculus
L1210 [16] = test: Effect on spermine (SPM) levels after 48 hr treatment at 500 uM in L1210 cells; format: functional, Mus musculus

Spermidine/spermine N(1)-acetyltransferase (SAT) (Mus musculus), sequence (P48026 whole entry, looked up): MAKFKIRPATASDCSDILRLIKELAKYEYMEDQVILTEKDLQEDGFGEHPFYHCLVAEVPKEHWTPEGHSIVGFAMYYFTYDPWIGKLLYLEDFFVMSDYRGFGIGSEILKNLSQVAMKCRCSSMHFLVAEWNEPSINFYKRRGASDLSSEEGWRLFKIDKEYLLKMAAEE
Spermidine/spermine N(1)-acetyltransferase (SAT) (Mus musculus), sequence (Q6P8J2 whole entry, looked up): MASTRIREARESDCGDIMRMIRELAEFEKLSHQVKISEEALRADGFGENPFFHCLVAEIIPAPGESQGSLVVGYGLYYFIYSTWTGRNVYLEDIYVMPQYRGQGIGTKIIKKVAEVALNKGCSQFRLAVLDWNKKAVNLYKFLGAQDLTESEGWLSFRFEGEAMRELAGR

Row | Activity [6] [%] | Activity [8] [%] | IC50 (L1210 [11]) [nM] | IC50 (L1210 [12]) [µM] | Compound | Activity (L1210 [1]) | Activity [2] [%] | Cellular concentration (L1210 [3]) [nmol/10^6 cells] | Activity (L1210 [4]) | Activity (L1210 [5]) | Activity (L1210 [7]) | Activity (L1210 [9]) | Activity (L1210 [10]) | Ki (L1210 [13]) [µM] | Activity (L1210 [14]) | Activity (L1210 [15]) | Activity (L1210 [16])
1 |  |  |  |  | CCNCCCNCCCCNCCCNCC [BIS(ETHYL)SPERMINE] | 22 | 28 | 1.78 | 0 | 0 |  |  |  |  |  |  | 
2 | 16 | 667 | 400 | 8 | CCNCCCNCCC(N)CNCCCNCC (stereo not drawn) |  | 58 | 3.1 |  |  | 26 | 32 | 7 | 33.7 |  |  | 
3 | 100 | 97 | > 100000 |  | FC(F)(F)CNCCCNCCCCNCCCNCC(F)(F)F |  | 100 | < 0.02 |  |  |  |  |  |  | 87 | 94 | 116
